In ChEMBL document CHEMBL1153428, “Synthesis and structure-activity relationships of amide derivatives of (4,4-difluoro-1,2,3,4-tetrahydro-5H-1-benzazepin-5-ylidene)acetic acid as selective arginine vasopressin V2 receptor agonists” (Bioorg Med Chem, 2009):
The source made the active and inactive calls. The calls are words filed in the database; no cut-off is given here.

Legend:
Vasopressin V2 receptor [1] = target: T1, Vasopressin V2 receptor (Homo sapiens, UniProt P30518); test: Displacement of [3H]vasopressin from human V2 receptor expressed in CHO cells; assay type: cell-based
T1 sequence (P30518 whole entry): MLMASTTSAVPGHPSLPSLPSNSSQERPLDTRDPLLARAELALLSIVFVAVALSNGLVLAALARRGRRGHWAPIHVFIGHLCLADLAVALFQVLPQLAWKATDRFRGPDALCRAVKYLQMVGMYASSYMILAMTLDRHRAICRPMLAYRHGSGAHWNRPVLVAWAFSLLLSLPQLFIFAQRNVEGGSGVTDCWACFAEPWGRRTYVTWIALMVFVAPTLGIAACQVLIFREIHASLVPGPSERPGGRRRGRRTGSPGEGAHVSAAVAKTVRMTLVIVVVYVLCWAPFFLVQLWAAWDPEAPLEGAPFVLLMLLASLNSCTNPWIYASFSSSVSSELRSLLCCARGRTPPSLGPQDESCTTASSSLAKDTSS

Vasopressin V1a receptor = Vasopressin V1a receptor (Homo sapiens, UniProt P37288); test: Displacement of [3H]vasopressin from human V1a receptor expressed in CHO cells; assay type: cell-based
Vasopressin V1a receptor, sequence (P37288 whole entry): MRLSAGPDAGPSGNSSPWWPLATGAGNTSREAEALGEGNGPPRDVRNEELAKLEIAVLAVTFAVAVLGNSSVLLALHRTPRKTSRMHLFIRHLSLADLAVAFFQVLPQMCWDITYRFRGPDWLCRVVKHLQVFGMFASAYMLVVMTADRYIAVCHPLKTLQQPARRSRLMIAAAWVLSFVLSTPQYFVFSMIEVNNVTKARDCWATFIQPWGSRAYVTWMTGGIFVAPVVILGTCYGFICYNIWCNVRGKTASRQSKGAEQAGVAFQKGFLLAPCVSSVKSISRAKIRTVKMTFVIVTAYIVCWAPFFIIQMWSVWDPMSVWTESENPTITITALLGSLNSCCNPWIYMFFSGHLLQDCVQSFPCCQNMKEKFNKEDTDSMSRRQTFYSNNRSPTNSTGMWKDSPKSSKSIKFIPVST
Summary of the method: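 Membrane receptors from CHO cells expressing human V1a were used in a radioligand competition binding format. Ki values come from triplicate assays.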

Homo sapiens = species: Homo sapiens; test: Selectivity for human V1a receptor to human V2 receptor
Vasopressin V2 receptor [2] = target: T1, Vasopressin V2 receptor; test: Agonist activity at human V2 receptor expressed in CHO cells assessed as increase in cAMP level; assay type: functional, cell-based
Summary of the method: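 CHO cells stably expressing human V2 were grown in α-MEM with 10% FBS and 0.1% amethopterin at 37 °C, then serum-starved for 24 h. Compound was added in α-MEM with 1 mmol/L IBMX and 0.1% BSA for 10 min at 37 °C. Cells were lysed in PBS with 0.2% Triton X-100 and cAMP was read by HTRF. EC50 was derived by logistic regression; Emax was expressed as % of the AVP maximum. Assays were run in triplicate.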

Vasopressin V2 receptor [3] = target: T1, Vasopressin V2 receptor; test: Intrinsic activity at human V2 receptor expressed in CHO cells assessed as increase in cAMP level relative to arginine vasopressin; assay type: functional, cell-based
Summary of the method: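 CHO cells stably expressing human V2 receptors, grown in α-MEM with 10% FBS, serum-starved 24 h. Compound added in α-MEM with 1 mmol/L IBMX and 0.1% BSA, 10 min at 37 °C. Cells lysed in PBS with 0.2% Triton X-100; cAMP read by HTRF. Maximum response expressed as % of AVP maximum (100%); triplicate.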

Rattus norvegicus = test: Antidiuretic effect in iv dosed water-loaded Wistar rat assessed as suppression of urinary excretion within 4 hrs; assay type: functional, organism-based; settings: Urine
Cytochrome P450 2C9 = Cytochrome P450 2C9 (Homo sapiens, UniProt P11712); test: Inhibition of recombinant CYP2C9 by fluorescent P450 inhibition assay
Cytochrome P450 2C9, sequence (P11712 whole entry): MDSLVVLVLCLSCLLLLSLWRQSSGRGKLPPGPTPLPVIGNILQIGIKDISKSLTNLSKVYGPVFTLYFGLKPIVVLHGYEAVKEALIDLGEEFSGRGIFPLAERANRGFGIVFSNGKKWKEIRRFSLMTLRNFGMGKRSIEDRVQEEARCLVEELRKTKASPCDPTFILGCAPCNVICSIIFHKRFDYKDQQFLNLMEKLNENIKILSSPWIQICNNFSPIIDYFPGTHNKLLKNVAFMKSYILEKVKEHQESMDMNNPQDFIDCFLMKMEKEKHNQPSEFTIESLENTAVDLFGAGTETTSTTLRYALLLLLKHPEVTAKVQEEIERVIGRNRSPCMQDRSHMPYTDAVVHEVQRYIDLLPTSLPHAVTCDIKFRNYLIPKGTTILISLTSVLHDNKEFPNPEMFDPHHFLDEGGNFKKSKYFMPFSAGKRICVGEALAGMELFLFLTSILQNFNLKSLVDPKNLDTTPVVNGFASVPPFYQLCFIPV

Cytochrome P450 2C19 = Cytochrome P450 2C19 (Homo sapiens, UniProt P33261); test: Inhibition of recombinant CYP2C19 by fluorescent P450 inhibition assay
Cytochrome P450 2C19, sequence (P33261 whole entry): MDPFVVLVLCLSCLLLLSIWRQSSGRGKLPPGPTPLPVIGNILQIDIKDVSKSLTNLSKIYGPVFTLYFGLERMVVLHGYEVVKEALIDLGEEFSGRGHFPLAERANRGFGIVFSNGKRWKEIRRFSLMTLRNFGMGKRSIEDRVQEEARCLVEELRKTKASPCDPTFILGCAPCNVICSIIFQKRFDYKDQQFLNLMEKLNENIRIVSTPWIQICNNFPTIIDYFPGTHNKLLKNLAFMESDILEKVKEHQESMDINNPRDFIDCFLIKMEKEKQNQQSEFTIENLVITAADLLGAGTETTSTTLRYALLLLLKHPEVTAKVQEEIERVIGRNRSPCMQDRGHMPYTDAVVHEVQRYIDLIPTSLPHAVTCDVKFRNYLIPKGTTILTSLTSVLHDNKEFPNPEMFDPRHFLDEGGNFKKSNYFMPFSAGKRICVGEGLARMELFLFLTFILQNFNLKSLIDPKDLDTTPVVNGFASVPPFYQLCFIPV

Cytochrome P450 2D6 = Cytochrome P450 2D6 (Homo sapiens, UniProt P10635); test: Inhibition of recombinant CYP2D6 by fluorescent P450 inhibition assay
Cytochrome P450 2D6, sequence (P10635 whole entry): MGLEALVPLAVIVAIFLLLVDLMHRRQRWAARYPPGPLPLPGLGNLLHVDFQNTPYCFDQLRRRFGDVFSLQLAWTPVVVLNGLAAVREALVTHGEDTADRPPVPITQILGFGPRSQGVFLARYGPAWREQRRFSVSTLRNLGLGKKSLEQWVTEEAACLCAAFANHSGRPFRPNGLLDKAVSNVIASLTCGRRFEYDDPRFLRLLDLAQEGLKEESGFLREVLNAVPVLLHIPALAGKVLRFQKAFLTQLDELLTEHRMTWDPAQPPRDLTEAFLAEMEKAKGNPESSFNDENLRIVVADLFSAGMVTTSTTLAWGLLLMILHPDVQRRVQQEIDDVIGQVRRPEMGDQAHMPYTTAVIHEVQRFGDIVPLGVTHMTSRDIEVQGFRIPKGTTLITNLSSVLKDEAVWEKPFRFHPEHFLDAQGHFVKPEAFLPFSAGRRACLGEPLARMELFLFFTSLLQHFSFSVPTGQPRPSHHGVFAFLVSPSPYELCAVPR

Cytochrome P450 3A4 = Cytochrome P450 3A4 (Homo sapiens, UniProt P08684); test: Inhibition of CYP3A4 in human liver microsome assessed as 1'-hydroxymidazolam formation by competitive inhibition assay
Cytochrome P450 3A4, sequence (P08684 whole entry): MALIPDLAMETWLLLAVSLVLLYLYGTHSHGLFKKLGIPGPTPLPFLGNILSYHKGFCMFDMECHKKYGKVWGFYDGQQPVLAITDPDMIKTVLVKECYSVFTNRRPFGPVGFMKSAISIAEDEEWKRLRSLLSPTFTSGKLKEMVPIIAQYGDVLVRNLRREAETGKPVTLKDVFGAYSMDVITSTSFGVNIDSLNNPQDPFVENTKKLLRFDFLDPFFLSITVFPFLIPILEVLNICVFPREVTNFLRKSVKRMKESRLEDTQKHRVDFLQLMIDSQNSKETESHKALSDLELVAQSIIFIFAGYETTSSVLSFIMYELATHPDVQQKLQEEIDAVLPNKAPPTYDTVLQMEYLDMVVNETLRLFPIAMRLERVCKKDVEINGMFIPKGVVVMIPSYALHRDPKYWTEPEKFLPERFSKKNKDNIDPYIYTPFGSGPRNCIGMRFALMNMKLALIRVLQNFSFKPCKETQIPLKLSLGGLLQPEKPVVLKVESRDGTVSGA

Row | SMILES | Ki (Vasopressin V2 receptor [1]) [nM] | Ki (Vasopressin V1a receptor) [nM] | Ratio Ki (Homo sapiens) | other results
1 | Cc1ccn(-c2ccc(C(=O)N3CCC(F)(F)/C(=C\C(=O)NCc4cccnc4)c4ccccc43)c(Cl)c2)n1 | 21 | 40 | 1.9 | 
2 | CCCNC(=O)/C=C1/c2ccccc2N(C(=O)c2ccc(-n3ccc(C)n3)cc2Cl)CCC1(F)F | 18 | 13 | 0.72 | 
3 | Cc1ccn(-c2ccc(C(=O)N3CCC(F)(F)/C(=C\C(=O)NCc4cnccn4)c4ccccc43)c(Cl)c2)n1 | 14 | 57 | 4.1 | 
4 | Cc1ccn(-c2ccc(C(=O)N3CCC(F)(F)/C(=C\C(=O)NCc4ccccn4)c4ccccc43)c(Cl)c2)n1 |  | 26 |  | 
5 | Cc1ccn(-c2ccc(C(=O)N3CCC(F)(F)/C(=C\C(=O)NCc4ccncn4)c4ccccc43)c(Cl)c2)n1 | 11 | 44 | 4 | 
6 | Cc1ccn(-c2ccc(C(=O)N3CCC(F)(F)/C(=C\C(=O)NCc4cccc(C#N)n4)c4ccccc43)c(Cl)c2)n1 | 7.4 | 22 | 3 | 
7 | Cc1ccn(-c2ccc(C(=O)N3CCC(F)(F)/C(=C\C(=O)NCc4nc5ccccc5s4)c4ccccc43)c(Cl)c2)n1 | 11 | 55 | 5 | 
8 | Cc1ccn(-c2ccc(C(=O)N3CCC(F)(F)/C(=C\C(=O)NCCN(C)C)c4ccccc43)c(Cl)c2)n1 | 53 | 59 | 1.1 | 
9 | Cc1ccn(-c2ccc(C(=O)N3CCC(F)(F)/C(=C\C(=O)NCC(N)=O)c4ccccc43)c(Cl)c2)n1 | 11 | 40 | 3.6 | 
10 | Cc1ccn(-c2ccc(C(=O)N3CCC(F)(F)/C(=C\C(=O)NCc4nccs4)c4ccccc43)c(Cl)c2)n1 | 11 | 43 | 3.9 | 
11 | Cc1ccn(-c2ccc(C(=O)N3CCC(F)(F)/C(=C\C(N)=O)c4ccccc43)c(Cl)c2)n1 | 33 | 190 | 5.8 | 
12 | Cc1ccn(-c2ccc(C(=O)N3CCC(F)(F)/C(=C\C(=O)NCc4cccc(N(C)C)n4)c4ccccc43)c(Cl)c2)n1 | 11 | 48 | 4.4 | 
13 | Cc1ccn(-c2ccc(C(=O)N3CCC(F)(F)/C(=C\C(=O)NCc4ccccc4)c4ccccc43)c(Cl)c2)n1 | 19 | 43 | 2.3 | 
14 | Cc1ccn(-c2ccc(C(=O)N3CCC(F)(F)/C(=C\C(=O)NCc4ccncc4)c4ccccc43)c(Cl)c2)n1 | 20 | 15 | 0.75 | 
15 | Cc1ccn(-c2ccc(C(=O)N3CCC(F)(F)/C(=C\C(=O)NCc4cccnn4)c4ccccc43)c(Cl)c2)n1 | 3.4 | 43 |  | EC50 (Vasopressin V2 receptor [2]): 16 nM; Emax (Vasopressin V2 receptor [3]): 86.4%; Activity (Rattus norvegicus): Active
16 | Cc1ccn(-c2ccc(C(=O)N3CCC(F)(F)/C(=C\C(=O)NCc4nc5ccccc5[nH]4)c4ccccc43)c(Cl)c2)n1 | 12 | 72 | 6 | 
17 | Cc1ccn(-c2ccc(C(=O)N3CCC(F)(F)/C(=C\C(=O)NCC(=O)O)c4ccccc43)c(Cl)c2)n1 | 22 | 230 | 10 | 
18 | COc1cccc(CNC(=O)/C=C2/c3ccccc3N(C(=O)c3ccc(-n4ccc(C)n4)cc3Cl)CCC2(F)F)n1 | 16 | 47 | 2.9 | 
19 | Cc1ccn(-c2ccc(C(=O)N3CCC(F)(F)/C(=C\C(=O)NCc4cccc(N)n4)c4ccccc43)c(Cl)c2)n1 | 10 | 38 | 3.8 | 
20 | Cc1cccc(CNC(=O)/C=C2/c3ccccc3N(C(=O)c3ccc(-n4ccc(C)n4)cc3Cl)CCC2(F)F)n1 |  | 30 | 5.4 | 
21 | Cc1ccn(-c2ccc(C(=O)N3CCC(F)(F)/C(=C\C(=O)O)c4ccccc43)c(Cl)c2)n1 | 25 | 6300 | 252 | EC50 (Vasopressin V2 receptor [2]): 4.2 nM; Emax (Vasopressin V2 receptor [3]): 92.4%; IC50 (Cytochrome P450 2C9): > 20000 nM; IC50 (Cytochrome P450 2C19): > 20000 nM; IC50 (Cytochrome P450 2D6): 11000 nM; IC50 (Cytochrome P450 3A4): > 20000 nM; Activity (Rattus norvegicus): inactive
22 | Cc1ccn(-c2ccc(C(=O)N3CCC(F)(F)/C(=C\C(=O)NCCO)c4ccccc43)c(Cl)c2)n1 | 9.7 | 28 |  | EC50 (Vasopressin V2 receptor [2]): 6.3 nM; Emax (Vasopressin V2 receptor [3]): 93.9%; Activity (Rattus norvegicus): Active
23 | Cc1ccn(-c2ccc(C(=O)N3CCC(F)(F)/C(=C\C(=O)NCc4ccco4)c4ccccc43)c(Cl)c2)n1 | 27 | 72 | 2.7 | 
